Tests used:
[1] = tested on: gp100-reactive T cells with EL-4 thymoma cells; assay: Recognition of peptide-pulsed EL-4 at limiting concentrations, IFN-γ ELISA; assay type: cell-based; settings: human versus mouse epitope
[2] = target: H-2D^b (Mus musculus, UniProt P01899); assay: MHC class I stabilization assay on RMA/S cells; assay type: binding
Summary of the method: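 RMA/S cells (TAP-deficient, H-2b) preincubated 24 h at room temperature, then pulsed with peptides across a concentration range, with control peptides, at room temperature (25°C). Next, 4 h at 37°C to allow turnover of empty class I. Stained with FITC anti-H-2Db mAb KH95 for 1 h at 4°C and analysed by flow cytometry. Expressed as percentage of maximal stabilization at 100 μM.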

H-2D^b, sequence (P01899 whole entry, looked up): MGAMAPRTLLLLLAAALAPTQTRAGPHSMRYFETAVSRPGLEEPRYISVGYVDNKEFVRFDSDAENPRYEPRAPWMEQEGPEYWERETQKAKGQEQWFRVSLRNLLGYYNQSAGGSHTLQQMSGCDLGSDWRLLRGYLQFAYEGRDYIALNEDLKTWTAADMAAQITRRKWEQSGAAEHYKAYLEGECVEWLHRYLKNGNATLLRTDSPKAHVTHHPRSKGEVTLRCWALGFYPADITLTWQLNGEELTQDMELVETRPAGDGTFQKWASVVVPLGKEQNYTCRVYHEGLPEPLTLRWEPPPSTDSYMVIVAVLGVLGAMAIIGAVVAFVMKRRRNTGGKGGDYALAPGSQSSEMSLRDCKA

- affinity for H-2D^b ([2]; compared with mgp100_25–33, Fig. 6): dramatically increased affinity
- increase in ability to stabilize “empty” D^b on RMA-S cells ([2]; human versus mouse epitope): 2 log
Sequence: KVPRNQDWL [hgp100_25–33]
- increase in ability to trigger interferon γ release by T cells [1]: 3 log

— paper PMC2212458 (The Journal of Experimental Medicine, 1998)
